PAX8 inh HTS – lowers PAX8-driven luciferase in RMG-I cells | RMG-I TPO-luciferase reporter, SteadyGlo, 24 h | inhibition, % at 12.6 µM | actives 1.2% (n = 360,000);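 active = mean replicate inhibition at least 60% with every replicate also reaching 60%; inconclusive = only one of the two criteria is met; inactive = mean below 60% and not all replicates reaching 60%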;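 note: luciferase light reporting Pax8 driven TPO promoter activity; plate controls were median of neutral control wells for no effect and mitoxantrone controls for full effect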
PGC1a acetyl inh – lowers PGC1a acetylation signal in U2OS cells. AlphaScreen anti-acetyl-lysine; with virally co-expressed GCN5 acetyltransferase. inhibition, % at 15.6 µM. actives 0.17% (n = 350,000). AID 651687;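 active = every replicate shows inhibition of at least 40%; inconclusive = mean inhibition at least 40% but some replicate below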;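 note: 0% = neutral control wells and 100% = positive control wells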
FN deposition inh – fibronectin deposition inhibition. AH1F fibroblasts, Alexa488-fibronectin deposition fluorescence, overnight. inhibition, % at 12.6 µM. actives 0.086% (n = 350,000). AID 743247;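 active = mean inhibition across replicates of 30% or more, regardless of how many single replicates reach that level; inconclusive = mean under 30% yet at least half of replicates reach 30%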;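 note: positive control wells lacked labelled fibronectin entirely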
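Material: AH1F fibroblast monolayer depositing Alexa488-labelled fibronectin into matrix / Amount: 10000 AH1F cells per well / Signal: fluorescence 485/525 nm / Medium: DMEM, 2% serum / Compound: single dose, pinned / Incubation: 1 h cell adhesion before compound, then overnight fibronectin incubation / Reagent: Alexa488-FN, 24 nM final / Read-out: inhibition of fibronectin deposition signal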
EWS-Fli block – blocks EWS/Fli oncoprotein-driven transcription; A673 NR0B1-luciferase reporter, viability-normalised; inhibition, % at 12.6 µM; actives 0.67% (n = 350,000);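 active = mean inhibition of at least 50% after viability correction, with every replicate also passing that limit; inconclusive = mean reaches 50% but only one of two replicates passes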;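 note: firefly luciferase signal divided by Alamar Blue viability fluorescence both relative to DMSO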
HIV Env fusion – HIV envelope-mediated fusion inhibition; HeLa-JRFL Env/CEM21 cell fusion, luciferase; inhibition, % at 12.3 µM; actives 1.1% (n = 360,000); AID 651610;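 active = mean replicate inhibition score of at least 50 and every replicate individually at or above 50; inconclusive = only one of the two criteria met; inactive = mean below 50 and not all replicates reaching 50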;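 note: 0% = plate neutral controls and 100% = maraviroc near 300 nM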
FGF22 binding – shifts melting point of recombinant human FGF22; Q9HCT0; recombinant FGF22 thermal shift, SYPRO orange fluorescence; percent of sucrose octasulfate shift, DMSO zero; actives 1.5% (n = 340,000); activity (Tm shift, normalised), % at 9.99 µM;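 active = mean Tm shift, scaled 0 neutral to 100 positive control, at about 1.3% or above, every replicate too, limit read from the data; inconclusive = no clear call, values can overlap the other calls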
Target sequence (Q9HCT0 whole entry, looked up): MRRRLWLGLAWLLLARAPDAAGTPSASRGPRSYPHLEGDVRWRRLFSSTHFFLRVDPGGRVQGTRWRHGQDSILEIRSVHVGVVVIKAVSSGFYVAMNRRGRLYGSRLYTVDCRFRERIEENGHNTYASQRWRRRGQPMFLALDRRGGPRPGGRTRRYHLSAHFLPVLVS
* = called active by the depositor; ? = inconclusive; . = no result given; [ ] = another dose, or the depositor's remark. The list is not random: actives were taken first. Their share in the collection is about 3.1%.

SMILES	PAX8 inh HTS	PGC1a acetyl inh	FN deposition inh	EWS-Fli block	HIV Env fusion	FGF22 binding
Nc1ncnc(NCc2ccccc2)c1[N+](=O)[O-]	-34	.	.	-15	10	0
Cc1ccc(NC(=O)c2c(C(F)(F)F)nn(C)c2SCc2ccc(Cl)cc2)cc1C	.	-60	-11	.	54	.
C[C@@H]1CN([C@H](C)CO)C(=O)c2cccc(NS(=O)(=O)c3ccc(F)cc3)c2O[C@@H]1CN(C)CC1CC1	0	.	3	6	8[16.7 µM]	0
CC(CC(=O)O)CC(=O)Nc1cc(C(F)(F)F)cc(C(F)(F)F)c1 (stereo unspecified)	0	9	7	6	3	0
C[C@@H]1CN([C@@H](C)CO)C(=O)c2cc(NC(=O)Nc3ccc(C(F)(F)F)cc3)ccc2O[C@@H](C)CCCCO[C@@H]1CN(C)Cc1ccncc1	83*	4	.	3	12[16.7 µM]	-1
CC(=O)Nc1ccc(NC(=O)c2nc(S(=O)(=O)Cc3cccc(C)c3)ncc2Cl)cc1	91*	.	18	61*	-22	0
C[C@@H]1CCCCO[C@H](CN(C)CC2CC2)[C@H](C)CN([C@H](C)CO)C(=O)c2cc(N(C)C)ccc2O1	0	4	4	.	-9[16.7 µM]	-1
CC(C)NC(=O)CN1C(=O)C(=O)c2ccccc21	.	4	8	.	-4	.
Cc1oc2ccc(O)cc2c1C(=O)c1ccc(Br)cc1	-57	.	34*	6	-4	0
O=C1[C@H]2[C@@H](c3ccc(Cl)cc3)N3C(=O)N(c4cccc(Cl)c4)C(=O)[C@@]3(Cc3ccccc3)[C@H]2C(=O)N1C1CCCCC1	18	2	-2	8	97*	.
CCOc1ccc(-c2nc(CSCC(=O)N3CCN(c4cccc(OC)c4)CC3)c(C)o2)cc1	38	-4	-4	88*	.	0
C[C@@H]1CN([C@@H](C)CO)C(=O)c2cc(C#CC3CCCCC3)cnc2O[C@@H]1CN(C)Cc1ccncc1	.	-1	.	-13	3[16.7 µM]	0
Cc1cc(Cl)ccc1OCC(=O)N1CCCN(C(=O)COc2ccc(Cl)cc2C)CC1	35	.	-1	.	115*	.
Cc1ccc(C2=NOC(=O)/C2=C\C=C\c2ccccc2)cc1	19	-5	0	54*	-60	0
COc1ccc(S(=O)(=O)Nc2ccc3c(c2)C(=O)N([C@@H](C)CO)C[C@H](C)[C@H](CN(C)C)O3)cc1	-5	-1	.	-1	-6[16.7 µM]	0
COc1ccc(S(=O)(=O)Nc2ccc3c(c2)C(=O)N([C@H](C)CO)C[C@@H](C)[C@@H](CN(C)C(=O)NC2CCCCC2)OCCCC[C@@H](C)O3)cc1	8	-21	-14	22	-55[16.7 µM]	0
CS(=O)(=O)Nc1ccc2c(c1)[C@H]1C[C@H](CC(=O)NCc3ccc(-c4ccccc4)cc3)O[C@H](CO)[C@H]1O2	24	-1	-9	8	78*[16.7 µM]	-1
Cc1ccc(C(=O)O)cc1NC(=S)NC(=O)c1ccc([N+](=O)[O-])c(C)c1	-7	.	7	6	2	43*
c1ccc(N2CCN(c3ccccc3)C2c2ccncc2)cc1	.	91*	.	15	.	0
COc1cccc(C#Cc2ccc([C@@H]3[C@@H](CO)N(C(=O)C4CCCC4)[C@H]3C#N)cc2)c1	.	.	-10	32	.	.
Cc1noc(C)c1NC(=O)N[C@H]1CC[C@@H](CC(=O)N2CCN(C)CC2)O[C@@H]1CO	.	5	-4	.	.	0
COc1cccc(C(=O)NN2c3ccccc3CCc3ccccc32)c1	67*	-5	-4	9	.	0
COC(=O)c1nnn(-c2ccccc2)c1N	.	3	-12	.	-25	.
C[C@H](NC(=O)C[C@H]1C[C@@H]2c3cc(NC(=O)Cc4ccncc4)ccc3O[C@@H]2[C@@H](CO)O1)c1ccccc1	-3	-2	.	17	-10[16.7 µM]	0
C[C@@H]1CC[C@H]2C(=O)N3[C@@H](CC[C@@H](C)[C@@H]3c3ccc(Br)cc3)C(=O)N2[C@H]1c1ccc(Br)cc1	28	.	3	7	77*	0
CCOc1ccc(-n2c(-c3ccc(Br)cc3)c[n+]3c2CCCCC3)cc1	95*	-10	-2	35	38	0
CC(C)C(=O)N=C1SC2CS(=O)(=O)CC2N1Cc1ccccc1 (stereo unspecified)	12	3	3	-1	-5	43*

Bioassay records as filed in PubChem.
